Most compounds without a hit are left out; they make up all but 2.2% or so of the library.
SUMO1 PPI mod = SUMO1-SIM interaction modulation | inhibition, % at 20 µM | actives 0.33% (n = 360,000) | P63165 | AID 602429 | SUMO1 binding to a labelled peptide, TR-FRET, 1 h; in the data active = inhibition above about 37%
Scp1 inh = Scp-1 (human) phosphatase inhibition | Q9GZU7 | Recombinant Scp1, phosphopeptide, malachite green phosphate absorbance | inhibition, % at 20 µM | actives 0.88% (n = 340,000) | AID 493091;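 active = inhibition above about 50% at 20 µM, limit read from the data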
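System: truncated SCP-1 phosphatase (76-261aa); medium: Tris acetate buffer pH 5.5 with MgCl2 and Tween-20; incubation: 45 min room-temperature reaction, 5 min colour, 30 min stabiliser; compound: single 20 µM dose, 1% DMSO; reagent: Phosphorylated 17-residue peptide substrate; read-out: % inhibition at 20 µM; technique: colorimetric free-phosphate detection, absorbance 630 nm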
STEP block = inhibitors of human striatal-enriched phosphatase STEP; P54829; recombinant STEP, OMFP fluorogenic substrate, fluorescence; inhibition, % at 20 µM; actives 0.25% (n = 360,000);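 active = inhibition at 20 µM, scaled per plate between control wells, above about 37%, limit read from the data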
Target sequence (P54829 whole entry, looked up): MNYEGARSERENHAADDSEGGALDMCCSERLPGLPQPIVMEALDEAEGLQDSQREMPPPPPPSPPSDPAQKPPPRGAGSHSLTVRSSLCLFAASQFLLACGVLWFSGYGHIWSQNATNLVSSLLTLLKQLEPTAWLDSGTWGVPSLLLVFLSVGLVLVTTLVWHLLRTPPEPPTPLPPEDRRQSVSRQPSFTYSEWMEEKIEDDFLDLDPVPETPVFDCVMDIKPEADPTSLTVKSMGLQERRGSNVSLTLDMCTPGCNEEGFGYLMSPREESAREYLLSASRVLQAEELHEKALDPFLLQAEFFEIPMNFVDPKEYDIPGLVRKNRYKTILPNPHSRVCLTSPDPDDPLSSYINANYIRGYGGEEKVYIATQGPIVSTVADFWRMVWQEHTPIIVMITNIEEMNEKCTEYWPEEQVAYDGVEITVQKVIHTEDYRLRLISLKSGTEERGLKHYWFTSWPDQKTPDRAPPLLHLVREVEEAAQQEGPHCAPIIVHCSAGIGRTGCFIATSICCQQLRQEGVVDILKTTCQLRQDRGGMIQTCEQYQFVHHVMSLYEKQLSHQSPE
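Material: STEP (striatal-enriched tyrosine phosphatase) enzyme, cell-free | Medium: 50 mM Bis-Tris pH 6.0 with 2.5 mM DTT and 0.005% Tween 20 | Read-out: Percent inhibition scaled to no-enzyme and uninhibited-enzyme controls, plate-pattern corrected | Signal: Fluorescence read at 480 nm ex / 540 nm em | Times: 20 min reaction, room temperature, in the dark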
DNMT1 block = blocks human DNA methyltransferase DNMT1. actives 0.83% (n = 360,000). inhibition (reported as % activation of signal), % at 10 µM. DNMT1 molecular beacon, Hinp1I cleavage, fluorescence; in the data active = inhibition above about 50%
LMPTP block = LMPTP (human) inhibition | inhibition, % at 20 µM | AID 651560 | actives 0.22% (n = 360,000) | P24666 | recombinant LMPTP-A, OMFP fluorogenic substrate, fluorescence intensity;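 active = compounds that cut the enzyme signal by at least half of the control window in the single-dose screen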
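Assay system: LMPTP-A enzyme. Input: 0.625 nM LMPTP-A final. Probe or stimulus: 400 µM OMFP. Compound dosing: single 20 µM dose. Schedule: 50 min dark incubation at room temperature. Detection: fluorescence intensity of OMFP turnover product. Read-out: percent inhibition versus substrate-only and uninhibited controls. Benchmarks: no-enzyme low control, uninhibited high control.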
GRK2 aptamer HTS = inhibitors of human GRK2 displacing RNA aptamer; P25098; bead flow cytometry, FAM-aptamer displacement from GRK2; inhibition of aptamer binding, % at 10 µM; actives 0.59% (n = 330,000); AID 488847;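 active = inhibition of aptamer binding above 40%, roughly 3 SD of noise, on plates passing a quality check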;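 also: median bead fluorescence of bound FAM aptamer so fluorescent compounds give negative values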
Scp-1 conf = Scp-1 (human) inhibition, single-dose confirmed; shares compounds with Scp1 inh; recombinant SCP-1 catalytic domain, phosphate release, malachite green absorbance; inhibition, % at 20 µM; actives 61% (n = 2,500)
Scp-1 MG ctr = colorimetric interference in Scp-1 counter-screen | AID 540313 | shares compounds with Scp1 inh | Colorimetric interference counterscreen, malachite green absorbance 630 nm | apparent inhibition (interference), % at 20 µM | 2,500 tested, under 10 active;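 also: compounds added after enzyme reaction finished so only phosphate colour detection is probed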
Scp1 DSF = validation of human Scp-1 inhibitors by thermal shift binding | actives 25% (n = 1,500) | shares compounds with Scp1 inh | thermal shift relative to vanadate control, % at 40 µM | Recombinant SCP1, Sypro Orange thermal shift Tm;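 active = substances whose mean melting-temperature shift, as a percentage of the reference inhibitor's shift, reaches about 5.3%, limit read from the data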
Each line names hits and unclear results; the compound was inactive in the other large screens (follow-up assays come after a bar, where shown).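 The calls were made as follows, unless noted: active = inhibition of at least 30% at 20 µM; inactive = the rest.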

COCCNC(=S)NC1CC2CCCC(C1)N2Cc1cccs1 (stereo not drawn)	none
N#C/C(=C\c1ccc(O)c([N+](=O)[O-])c1)c1nc2ccccc2s1	none (no result: GRK2 aptamer HTS)
NC(=O)c1c(N)[nH]c(C(=O)c2ccccc2)c1-c1ccccc1Br	none (no result: Scp1 inh, STEP block, DNMT1 block, GRK2 aptamer HTS)
COc1cccc2cc(C(=O)CS(=O)(=O)c3ccc(C)cc3)c(=O)oc12	Scp1 inh 66 | Scp-1 conf inactive | Scp-1 MG ctr inactive
Cc1ccc(OCC(=O)N/N=C\c2ccc(O)c([N+](=O)[O-])c2)c([N+](=O)[O-])c1	Scp1 inh 67 | Scp-1 conf 42 | Scp-1 MG ctr inactive | Scp1 DSF 9.8
COc1ccc(OC)c(/C=N/N(CCC#N)C2=NS(=O)(=O)c3ccccc32)c1	Scp1 inh 76 | Scp-1 conf inactive | Scp-1 MG ctr inactive
Nc1ccc(C(=O)Nc2ccc3c(O)cc(S(=O)(=O)O)cc3c2)cc1	Scp1 inh 53 (no result: GRK2 aptamer HTS) | Scp-1 conf 46 | Scp-1 MG ctr inactive | Scp1 DSF 11
CC(C)(C)c1csc(NC(=O)CCS(=O)(=O)c2ccc(F)cc2)n1	none (no result: Scp1 inh, GRK2 aptamer HTS)
COc1ccc(-c2cc(C(=O)NN)n(-c3ccccc3)n2)cc1	none
CC[C@H](C)NC(=O)c1ccc(Cn2c(=S)[nH]c3c([nH]c4ccc(OC)cc43)c2=O)cc1	Scp1 inh 57.0 | Scp-1 conf 43.1 | Scp-1 MG ctr inactive | Scp1 DSF inactive
CC1CC(C)CN(C(=O)c2ccc3c(c2)N(Cc2ccccc2)CCS3)C1 (stereo not drawn)	Scp1 inh 79 | Scp-1 conf inactive | Scp-1 MG ctr inactive
Cc1ccc(C(=O)Nc2ccc3nc(C)sc3c2)s1	none
Cn1nc(-c2ccc(C(=O)Nc3ccc(F)cc3)cc2)c2ccccc2c1=O	Scp1 inh 60 | Scp-1 conf 42 | Scp-1 MG ctr inactive | Scp1 DSF inactive
O=C(Nc1ccc2c(c1)OCO2)c1csc([C@H]2C[C@H](O)[C@@H](CO)O2)n1	none (no result: Scp1 inh, GRK2 aptamer HTS)
Cc1ccc(C(=O)N2CCN(S(=O)(=O)c3cc(Br)ccc3Br)CC2)o1	Scp1 inh 67.6 | Scp-1 conf inactive | Scp-1 MG ctr inactive
Cc1ccc(C(=O)NCCN2CCC(n3c(=O)[nH]c4ccccc43)CC2)cc1C	none (no result: Scp1 inh, STEP block, DNMT1 block, GRK2 aptamer HTS)
COC(=O)[C@@]1(Sc2ccc(C)cc2)CC(=O)N[C@@H]1c1ccc(C(F)(F)F)cc1	none (no result: Scp1 inh, STEP block, DNMT1 block, GRK2 aptamer HTS)
Cc1cc(CSc2ccccc2)ccc1NC(=O)c1cccc([N+](=O)[O-])c1	Scp1 inh 53.6 | Scp-1 conf inactive | Scp-1 MG ctr inactive
COc1ccc(C(=O)N(C)[C@H]2C[C@H]3c4[nH]c5ccccc5c4CCN3C(=O)[C@H]2CO)cc1	none (no result: Scp1 inh, GRK2 aptamer HTS)
CN(Cc1ccccc1)C(=O)c1ncn(C)c1C(=O)N(C)Cc1ccccc1	Scp1 inh 93.4 | Scp-1 conf 84.6 | Scp-1 MG ctr inactive | Scp1 DSF inactive
O=C(N/N=C/c1ccc2ccccc2c1)c1ccc(COc2ccc3c(c2)CCC3)o1	Scp1 inh 102 | Scp-1 conf 71 | Scp-1 MG ctr inactive | Scp1 DSF inactive
CCOC(=O)N1CCN(C(=O)CSc2ncnc3ccccc23)CC1	Scp1 inh 54 | Scp-1 conf inactive | Scp-1 MG ctr inactive
CCCCOC(=O)c1cc(-c2ccc(/C=N/n3cnnc3)o2)ccc1Cl	Scp1 inh 91.2 | Scp-1 conf inactive | Scp-1 MG ctr inactive
CN(Cc1ccccc1)C(=O)COC(=O)/C=C/c1ccco1	Scp1 inh 64.5 | Scp-1 conf 62.3 | Scp-1 MG ctr inactive | Scp1 DSF inactive
